Bioassay records from PubChem.
S1P4 antagonist: S1P4 receptor antagonists, primary screen, cell-based | Sphingosine 1-phosphate receptor 4 (Homo sapiens), O95977 | S1P4-expressing cells, antagonist mode, reporter read-out | inhibition, % at 4.98 µM | 220,000 compounds, 0.26% hits; in the data active = inhibition above about 29%
Target sequence (O95977 whole entry, looked up): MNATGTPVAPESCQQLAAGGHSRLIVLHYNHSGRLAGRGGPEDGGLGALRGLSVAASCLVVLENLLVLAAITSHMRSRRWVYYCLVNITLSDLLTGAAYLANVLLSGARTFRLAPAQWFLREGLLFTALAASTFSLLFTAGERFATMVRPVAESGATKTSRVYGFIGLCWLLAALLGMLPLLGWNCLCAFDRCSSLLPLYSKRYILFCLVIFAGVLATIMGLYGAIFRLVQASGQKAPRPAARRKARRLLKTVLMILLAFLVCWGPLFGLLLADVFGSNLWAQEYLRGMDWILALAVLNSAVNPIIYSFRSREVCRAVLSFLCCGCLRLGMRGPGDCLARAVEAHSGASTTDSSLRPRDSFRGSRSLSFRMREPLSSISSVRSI
NPY-Y1 antag: NPY-Y1 receptor antagonists, primary screen, cell-based. Neuropeptide Y receptor type 1 (Homo sapiens), P25929. HEK293-CNG Y1 cells, membrane potential fluorescence; NPY at EC95, then isoproterenol. inhibition, % at 3.6 µM. 200,000 compounds, 1% hits;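 active = inhibition above the campaign mean inhibition of all tested compounds plus 3 SD, cut at about 20% in these data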
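System: HEK293 cells with Y1 receptor plus CNG channel / Probe or stimulus: NPY 25 nM then isoproterenol 1 µM plus Ro 20-1724 25 µM / Compound: one concentration, 3.6 µM, in 0.4% DMSO / Schedule: compound incubation 1 h at room temperature, readout 45 min post-stimulation / Measured by: membrane potential fluorescence / Read-out: % inhibition of NPY effect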
NPY-Y1 PAM-ag: NPY-Y1 receptor potentiators or agonists, primary screen, cell-based; activation, % at 3.6 µM; 220,000 compounds, 0.37% hits; Neuropeptide Y receptor type 1 (Homo sapiens), P25929; NPY-Y1 expressing cells, potentiator/agonist activation; in the data active = activation above about 33%, passing the limit was not always enough;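 also: cells stimulated with NPY at EC10 then isoproterenol at EC100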
NPY-Y2 PAM-ag: NPY-Y2 potentiators or agonists, primary screen, cell-based; Neuropeptide Y receptor type 2 (Homo sapiens), P49146; cells expressing NPY-Y2, potentiator/agonist read-out; activation, % at 3.6 µM; 220,000 compounds, 0.45% hits; AID 1359, 2008; in the data active = activation above about 27%;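 also: cells stimulated with NPY near EC25 plus isoproterenol at EC100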
NPY-Y2 antag: NPY-Y2 receptor antagonists, primary screen, cell-based. NPY-Y2 expressing cells, antagonist mode. inhibition, % at 2.7 µM. 140,000 compounds, 0.99% hits. Neuropeptide Y receptor type 2 (Homo sapiens), P49146. AID 793, 2007
S1P4 agonist: S1P4 receptor agonists, primary screen, cell-based | S1P4-expressing cell line, agonist reporter assay | activation, % at 4.98 µM | 220,000 compounds, 0.35% hits; in the data active = activation above about 11%
NPY-Y1 ant conf: NPY-Y1 receptor antagonists, retest of hits, confirmation, HEK293-CNG cells, membrane potential fluorescence, triplicate. shares compounds with NPY-Y1 antag. cAMP; NPY challenge against isoproterenol-raised cAMP. inhibition, % at 3.6 µM. 1,200 compounds, 21% hits. AID 1254, 2008; in the data active = inhibition above about 20%
NPY-Y2 antag ct: NPY-Y2 receptor antagonists, selectivity check, confirmation, counter-screen for NPY-Y1 antagonist project, HEK293-CNG cells, membrane potential fluorescence, triplicate; antagonism; cells given NPY, then isoproterenol; inhibition, % at 3.6 µM; shares compounds with NPY-Y1 antag; 1,200 compounds, 28% hits
Each line names hits and unclear results; the compound was inactive in the other large screens (follow-up assays come after a bar, where shown). A selection: hits, their analogues and other compounds. The true share with any hit is near 2.4%. Rule as the data show it, unless noted: active = inhibition above about 17%; inactive = the rest.

O=C(OCC1CC(c2ccccc2Cl)=NO1)c1ccc(Br)cc1 (configuration not stated)	none
O=c1[nH]c(SCc2ccc([N+](=O)[O-])cc2)nc2[nH]ncc12	none (no result: NPY-Y2 antag)
COC(=O)c1cc2c(ccn2-c2ccc(F)cc2)n1CC(C)C	NPY-Y1 antag 48 | NPY-Y1 ant conf 26 | NPY-Y2 antag ct 22
COCCCNc1nc(SCc2ccccc2)nc2sc3c(c12)CCC3	NPY-Y1 antag 21 | NPY-Y1 ant conf 30 | NPY-Y2 antag ct 46
CC(C)CCn1c(Oc2ccccc2Cl)nc2c1c(=O)n(C)c(=O)n2C	NPY-Y1 antag 36 | NPY-Y1 ant conf inactive | NPY-Y2 antag ct inactive
CCC(C)NC(=O)CSc1nc2c(sc3ccccc32)c(=O)n1CCCN1CCOCC1 (configuration not stated)	none
Fc1ccc(CSc2nnc(-c3cccnc3)n2Cc2ccco2)cc1	none
CCCC(c1nnnn1C1CCCCC1)N1CCN(C2CCCC2)CC1 (configuration not stated)	none
COc1ccc(C2N(c3ccc(Cl)cc3)N=C(C(C)=O)N(C)N2C(C)=O)cc1 (configuration not stated)	NPY-Y1 antag 28.8 (no result: NPY-Y2 antag) | NPY-Y1 ant conf 20.4 | NPY-Y2 antag ct inactive
COc1ccc(OC)c(C2=Nn3c(nnc3-c3cc(OC)c(OC)c(OC)c3)SC2)c1	NPY-Y1 antag 27 | NPY-Y1 ant conf 24 | NPY-Y2 antag ct 29
C#CCn1c(=NC(=O)CN2C(=O)CCC2=O)sc2cccc(OC)c21	none (no result: NPY-Y1 antag, NPY-Y2 antag)
Cc1cc([N+](=O)[O-])ccc1NC(=O)CSc1nccc(=O)[nH]1	none (no result: NPY-Y2 antag)
COc1cc(Cl)c(C)cc1NC(=O)c1ccc2c(SCC(=O)O)c3c(nc2c1)CCCC3	none (no result: NPY-Y2 antag)
CCOC(=O)c1c(CNc2ccncc2)n(C)c2cc(Br)c(O)cc12	none (no result: NPY-Y2 antag)
COc1ccc(-n2cc(CNCCCn3ccnc3)c(-c3cccc(F)c3)n2)cc1	NPY-Y1 antag 22 (no result: NPY-Y2 antag) | NPY-Y1 ant conf inactive | NPY-Y2 antag ct inactive
COc1ccc(OC)c(CCNC(=O)CS(=O)(=O)Cc2nc(-c3ccccc3C)oc2C)c1	NPY-Y1 antag 21 | NPY-Y1 ant conf inactive | NPY-Y2 antag ct inactive
COc1ccc(-c2onc(C)c2-c2cnn(-c3ccccc3)c2)c(O)c1C	NPY-Y1 antag 31 (no result: NPY-Y2 antag) | NPY-Y1 ant conf inactive | NPY-Y2 antag ct inactive
C/C(CC(=O)Nc1ccc(F)cc1)=N\NC(=O)Cc1csc(N)n1	none
COc1ccc(C2=NOC(C(=O)NCc3ccccc3)C2)cc1 (configuration not stated)	NPY-Y1 antag 29 | NPY-Y1 ant conf inactive | NPY-Y2 antag ct 19
CC(C)S(=O)(=O)CC(=O)c1ccc(Cl)cc1	none (no result: NPY-Y2 antag)
Cn1c(N2C(=O)CC(Cc3ccccc3)C2=O)nc2ccccc21 (configuration not stated)	none
CCCCc1c(C)c(C#N)c2nc3ccccc3n2c1Cl	none
CC1CC1C(=O)Nc1nc(-c2ccc(Cl)s2)cs1 (configuration not stated)	NPY-Y1 antag 25 (no result: NPY-Y2 antag) | NPY-Y1 ant conf inactive | NPY-Y2 antag ct inactive
O=C(NC1CCCC1)C(c1ccccc1F)N(C(=O)Cc1cccs1)c1ccc2c(c1)OCCO2 (configuration not stated)	NPY-Y1 antag 20 | NPY-Y1 ant conf inactive | NPY-Y2 antag ct inactive
CC(=O)Oc1c(C(=O)c2nnc(C)o2)c(=O)n(C)c2ccccc12	none
C/C(N)=C(/C#N)C(=O)CSc1nnc(SCc2ccc(Cl)cc2)s1	none
COc1cc(CNc2ccccc2Oc2cc(=O)n(C)c(=O)n2C)cc(OC)c1OC	NPY-Y1 antag 36 | NPY-Y1 ant conf inactive | NPY-Y2 antag ct inactive
CCn1c2ccccc2c2cc(NC(=O)c3cc(OC)c(OC)c(OC)c3)ccc21	NPY-Y1 antag 35 | NPY-Y1 ant conf inactive | NPY-Y2 antag ct inactive
O=C(NCc1ccco1)c1nc(-c2ccc(F)cc2)no1	NPY-Y1 antag 24 (no result: NPY-Y2 antag) | NPY-Y1 ant conf inactive | NPY-Y2 antag ct inactive
